The record followed here is ChEMBL document CHEMBL3352060, “Synthesis and SAR study of novel tricyclic pyrazoles as potent phosphodiesterase 10A inhibitors” (Eur J Med Chem, 2014).

The target of data set [1] is cGMP-dependent 3',5'-cyclic phosphodiesterase (Homo sapiens) (UniProt O00408). The data set can be described thus: Inhibition of PDE2A (unknown origin) at 10 uM.
Data set [2] deals with 3',5'-cyclic-AMP phosphodiesterase 7B (Homo sapiens) (UniProt Q9NP56). The data set is described as follows: Inhibition of PDE7B (unknown origin) at 10 uM.
The target of data set [3] is T1, cAMP and cAMP-inhibited cGMP 3',5'-cyclic phosphodiesterase 10A (Homo sapiens, UniProt Q9Y233). The data set can be described thus: Inhibition of PDE10A (unknown origin) at 10 uM.
The target of data set [4] is High affinity cGMP-specific 3',5'-cyclic phosphodiesterase 9A (Homo sapiens) (UniProt O76083). The data set is described as follows: Inhibition of PDE9A (unknown origin) at 10 uM.
Data set [5] deals with Dual 3',5'-cyclic-AMP and -GMP phosphodiesterase 11A (Homo sapiens) (UniProt Q9HCR9). The data set can be described thus: Inhibition of PDE11A (unknown origin) at 2 uM.
In data set [6] the target is cGMP-specific 3',5'-cyclic phosphodiesterase (Homo sapiens) (UniProt O76074). The data set is described as follows: Inhibition of PDE5A (unknown origin) at 10 uM.
In data set [7] the target is cGMP-inhibited 3',5'-cyclic phosphodiesterase 3A (Homo sapiens) (UniProt Q14432). The data set can be described thus: Inhibition of PDE3A (unknown origin) at 10 uM.
Data set [8] concerns MDCK. The data set is described as follows: Apparent permeability across apical to basolateral side in MDCK cells expressing MDR1 (unknown origin). More on the design: unit not given here. As to conditions: dog.
In data set [9] the target is T1, cAMP and cAMP-inhibited cGMP 3',5'-cyclic phosphodiesterase 10A. The data set can be described thus: Inhibition of human PDE10A (amino acids 14 to 779) using [3H]-labelled cyclic nucleotide as substrate after 1 hr b beta counting. The method in brief:
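PDE10A expressed in baculovirus-infected Sf9 cells (27 °C, harvested at 72 h), lysed in Tris/MgCl2/triton buffer and partially purified on Q sepharose. Reactions contained enzyme sufficient to convert 20–25% of substrate, 50 mM HEPES pH 7.6, 10 mM MgCl2, 0.02% Tween20, 0.1 mg/ml BSA, 3H-cAMP at 5 nM final and varying inhibitor levels. Signal was counted by Microbeta, activity was normalized to an uninhibited control (100%), and IC50 values were derived.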

Data set [10] has as its target High affinity cAMP-specific and IBMX-insensitive 3',5'-cyclic phosphodiesterase 8A (Homo sapiens) (UniProt O60658). The data set can be described thus: Inhibition of PDE8A (unknown origin) at 10 uM.
Data set [11] addresses 3',5'-cyclic-AMP phosphodiesterase 4D (Homo sapiens) (UniProt Q08499). The data set can be described thus: Inhibition of PDE4D (unknown origin) at 10 uM.
Data set [12] has as its target Dual specificity calcium/calmodulin-dependent 3',5'-cyclic nucleotide phosphodiesterase 1C (Homo sapiens) (UniProt Q14123). The data set is described as follows: Inhibition of PDE1C (unknown origin) at 10 uM.
The target in data set [13] is Dual 3',5'-cyclic-AMP and -GMP phosphodiesterase 11A (Homo sapiens) (UniProt Q9HCR9). The data set can be described thus: Inhibition of PDE11A (unknown origin) at 10 uM.
Data set [14] addresses T1, cAMP and cAMP-inhibited cGMP 3',5'-cyclic phosphodiesterase 10A. The data set can be described thus: Inhibition of PDE10A (unknown origin) at 2 uM.

cGMP-inhibited 3',5'-cyclic phosphodiesterase 3A (Homo sapiens), sequence (Q14432 whole entry): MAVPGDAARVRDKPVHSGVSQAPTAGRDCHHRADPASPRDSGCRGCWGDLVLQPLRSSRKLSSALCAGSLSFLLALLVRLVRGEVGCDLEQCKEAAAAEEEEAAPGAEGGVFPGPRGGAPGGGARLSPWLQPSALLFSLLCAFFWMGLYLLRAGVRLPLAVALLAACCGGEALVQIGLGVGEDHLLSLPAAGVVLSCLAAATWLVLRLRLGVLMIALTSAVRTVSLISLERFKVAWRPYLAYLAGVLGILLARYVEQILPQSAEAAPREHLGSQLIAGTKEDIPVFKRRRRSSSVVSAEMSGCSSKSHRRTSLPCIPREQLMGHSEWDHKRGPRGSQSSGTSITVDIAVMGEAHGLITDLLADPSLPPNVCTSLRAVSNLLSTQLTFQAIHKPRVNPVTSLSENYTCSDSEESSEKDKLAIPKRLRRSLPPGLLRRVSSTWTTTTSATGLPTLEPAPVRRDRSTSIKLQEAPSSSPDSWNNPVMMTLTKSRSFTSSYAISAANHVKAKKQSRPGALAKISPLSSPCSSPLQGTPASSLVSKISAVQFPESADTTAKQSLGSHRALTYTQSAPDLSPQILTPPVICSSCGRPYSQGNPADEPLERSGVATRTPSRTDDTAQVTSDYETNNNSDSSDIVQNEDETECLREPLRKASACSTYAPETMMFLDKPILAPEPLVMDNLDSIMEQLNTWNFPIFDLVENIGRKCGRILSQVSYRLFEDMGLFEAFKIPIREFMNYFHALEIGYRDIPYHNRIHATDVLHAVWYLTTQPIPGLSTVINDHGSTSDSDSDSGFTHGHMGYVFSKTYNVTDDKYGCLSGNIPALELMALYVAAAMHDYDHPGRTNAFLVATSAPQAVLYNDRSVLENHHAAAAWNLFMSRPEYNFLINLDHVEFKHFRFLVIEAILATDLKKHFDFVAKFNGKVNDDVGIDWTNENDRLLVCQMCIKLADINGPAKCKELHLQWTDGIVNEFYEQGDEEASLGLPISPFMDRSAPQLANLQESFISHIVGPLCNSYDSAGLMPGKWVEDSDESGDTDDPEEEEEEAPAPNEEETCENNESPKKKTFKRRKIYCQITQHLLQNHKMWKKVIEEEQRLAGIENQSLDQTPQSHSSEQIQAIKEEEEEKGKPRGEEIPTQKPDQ
High affinity cAMP-specific and IBMX-insensitive 3',5'-cyclic phosphodiesterase 8A (Homo sapiens), sequence (O60658 whole entry): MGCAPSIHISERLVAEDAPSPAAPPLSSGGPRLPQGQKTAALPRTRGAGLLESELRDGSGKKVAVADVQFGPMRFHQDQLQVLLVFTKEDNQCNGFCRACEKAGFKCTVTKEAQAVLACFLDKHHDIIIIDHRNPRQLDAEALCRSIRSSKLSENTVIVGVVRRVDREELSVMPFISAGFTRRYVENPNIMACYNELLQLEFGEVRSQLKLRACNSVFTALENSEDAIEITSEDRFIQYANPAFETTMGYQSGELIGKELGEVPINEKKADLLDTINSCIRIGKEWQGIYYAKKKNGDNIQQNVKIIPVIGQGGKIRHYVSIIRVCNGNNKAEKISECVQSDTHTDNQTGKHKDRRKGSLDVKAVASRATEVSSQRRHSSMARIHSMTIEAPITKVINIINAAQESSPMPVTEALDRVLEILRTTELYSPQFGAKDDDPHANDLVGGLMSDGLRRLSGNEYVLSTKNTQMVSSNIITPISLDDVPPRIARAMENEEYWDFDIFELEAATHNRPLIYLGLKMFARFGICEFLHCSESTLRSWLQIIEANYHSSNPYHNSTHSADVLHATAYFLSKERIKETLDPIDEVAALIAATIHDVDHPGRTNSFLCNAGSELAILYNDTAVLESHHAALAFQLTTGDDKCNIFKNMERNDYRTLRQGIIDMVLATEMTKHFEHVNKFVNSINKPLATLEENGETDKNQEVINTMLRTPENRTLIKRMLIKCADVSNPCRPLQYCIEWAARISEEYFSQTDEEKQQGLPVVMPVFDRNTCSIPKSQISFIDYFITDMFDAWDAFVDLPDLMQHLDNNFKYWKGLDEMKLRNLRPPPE
3',5'-cyclic-AMP phosphodiesterase 4D (Homo sapiens), sequence (Q08499 whole entry): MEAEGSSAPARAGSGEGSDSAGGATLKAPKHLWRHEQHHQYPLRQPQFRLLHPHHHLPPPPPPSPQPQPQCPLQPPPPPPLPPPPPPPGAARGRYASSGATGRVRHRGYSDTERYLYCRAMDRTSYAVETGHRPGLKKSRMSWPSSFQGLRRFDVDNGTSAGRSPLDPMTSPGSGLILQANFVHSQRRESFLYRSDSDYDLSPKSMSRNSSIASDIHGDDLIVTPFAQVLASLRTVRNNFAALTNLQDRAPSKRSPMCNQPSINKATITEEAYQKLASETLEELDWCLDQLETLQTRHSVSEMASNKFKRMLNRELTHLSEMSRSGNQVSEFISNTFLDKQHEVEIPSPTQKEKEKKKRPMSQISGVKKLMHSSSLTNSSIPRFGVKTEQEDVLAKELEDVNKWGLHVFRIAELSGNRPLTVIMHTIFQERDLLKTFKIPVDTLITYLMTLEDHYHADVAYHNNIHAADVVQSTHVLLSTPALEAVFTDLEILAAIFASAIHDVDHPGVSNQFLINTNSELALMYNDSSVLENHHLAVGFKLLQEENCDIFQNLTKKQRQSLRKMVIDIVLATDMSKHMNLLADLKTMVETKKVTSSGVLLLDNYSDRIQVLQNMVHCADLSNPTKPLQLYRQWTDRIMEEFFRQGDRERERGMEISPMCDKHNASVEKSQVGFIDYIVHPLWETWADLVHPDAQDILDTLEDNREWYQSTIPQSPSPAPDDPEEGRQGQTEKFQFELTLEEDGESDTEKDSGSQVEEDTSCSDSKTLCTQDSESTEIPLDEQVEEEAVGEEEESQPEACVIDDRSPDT
cGMP-dependent 3',5'-cyclic phosphodiesterase (Homo sapiens), sequence (O00408 whole entry): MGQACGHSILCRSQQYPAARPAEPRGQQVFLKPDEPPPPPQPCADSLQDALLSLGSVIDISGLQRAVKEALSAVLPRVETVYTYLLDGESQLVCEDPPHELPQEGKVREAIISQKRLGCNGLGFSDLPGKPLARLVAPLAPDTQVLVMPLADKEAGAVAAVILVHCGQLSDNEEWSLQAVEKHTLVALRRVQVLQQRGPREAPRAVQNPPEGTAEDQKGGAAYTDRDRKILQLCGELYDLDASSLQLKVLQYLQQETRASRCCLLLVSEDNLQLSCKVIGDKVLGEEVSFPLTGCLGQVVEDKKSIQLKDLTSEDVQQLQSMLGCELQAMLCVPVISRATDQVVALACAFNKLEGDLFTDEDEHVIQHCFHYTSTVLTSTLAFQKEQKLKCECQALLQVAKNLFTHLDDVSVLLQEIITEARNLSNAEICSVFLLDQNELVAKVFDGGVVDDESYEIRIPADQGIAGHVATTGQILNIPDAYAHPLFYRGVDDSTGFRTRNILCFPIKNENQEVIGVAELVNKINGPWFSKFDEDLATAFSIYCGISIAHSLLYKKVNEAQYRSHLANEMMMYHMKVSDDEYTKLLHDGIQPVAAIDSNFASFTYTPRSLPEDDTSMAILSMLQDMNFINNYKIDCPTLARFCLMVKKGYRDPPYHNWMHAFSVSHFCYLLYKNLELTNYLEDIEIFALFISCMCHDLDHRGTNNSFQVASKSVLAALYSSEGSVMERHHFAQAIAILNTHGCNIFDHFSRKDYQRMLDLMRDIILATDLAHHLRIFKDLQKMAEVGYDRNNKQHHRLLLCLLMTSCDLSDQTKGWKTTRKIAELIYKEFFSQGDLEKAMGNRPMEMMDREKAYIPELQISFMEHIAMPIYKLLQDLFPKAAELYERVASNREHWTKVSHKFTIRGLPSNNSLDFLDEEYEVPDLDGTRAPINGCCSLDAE
3',5'-cyclic-AMP phosphodiesterase 7B (Homo sapiens), sequence (Q9NP56 whole entry): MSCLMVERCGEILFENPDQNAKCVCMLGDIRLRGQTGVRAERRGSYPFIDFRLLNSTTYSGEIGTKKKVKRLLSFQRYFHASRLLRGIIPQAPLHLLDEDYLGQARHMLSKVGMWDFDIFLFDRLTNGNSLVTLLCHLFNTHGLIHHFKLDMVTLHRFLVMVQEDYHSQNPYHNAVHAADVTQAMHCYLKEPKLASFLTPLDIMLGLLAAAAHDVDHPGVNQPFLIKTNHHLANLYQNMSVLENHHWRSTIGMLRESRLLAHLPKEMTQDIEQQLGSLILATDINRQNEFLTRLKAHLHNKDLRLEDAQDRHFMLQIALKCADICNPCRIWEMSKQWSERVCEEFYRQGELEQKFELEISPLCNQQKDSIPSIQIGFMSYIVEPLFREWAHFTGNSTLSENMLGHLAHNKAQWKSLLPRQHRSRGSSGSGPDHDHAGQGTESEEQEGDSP
Dual specificity calcium/calmodulin-dependent 3',5'-cyclic nucleotide phosphodiesterase 1C (Homo sapiens), sequence (Q14123 whole entry): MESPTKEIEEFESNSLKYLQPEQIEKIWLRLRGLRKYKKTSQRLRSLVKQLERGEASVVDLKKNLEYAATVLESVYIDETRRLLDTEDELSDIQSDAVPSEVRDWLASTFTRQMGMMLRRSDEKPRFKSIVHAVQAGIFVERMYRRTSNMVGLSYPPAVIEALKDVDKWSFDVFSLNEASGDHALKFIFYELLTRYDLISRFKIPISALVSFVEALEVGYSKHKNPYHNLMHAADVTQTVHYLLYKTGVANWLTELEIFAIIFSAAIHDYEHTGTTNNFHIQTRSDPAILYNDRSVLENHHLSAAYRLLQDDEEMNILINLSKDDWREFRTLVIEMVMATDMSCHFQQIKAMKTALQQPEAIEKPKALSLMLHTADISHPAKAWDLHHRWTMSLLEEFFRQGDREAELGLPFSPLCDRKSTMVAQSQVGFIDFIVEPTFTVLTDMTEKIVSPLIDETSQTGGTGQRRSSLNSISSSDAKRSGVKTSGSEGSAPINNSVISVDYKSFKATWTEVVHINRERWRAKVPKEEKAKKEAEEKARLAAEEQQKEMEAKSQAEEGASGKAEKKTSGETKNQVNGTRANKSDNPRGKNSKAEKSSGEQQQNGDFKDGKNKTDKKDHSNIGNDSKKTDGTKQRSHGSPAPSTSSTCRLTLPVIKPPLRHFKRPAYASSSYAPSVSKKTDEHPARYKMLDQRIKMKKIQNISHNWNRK

In the case of `COCc1cc2c3cccnc3cc(CCc3nc(-c4ccccc4)cn3C)n2n1`, the inhibition – broadly, the change of the read-out against control, counted positive when it falls – in data set [1] was found to be 69%; in data set [2], 47%; in [3], 106%; in [4], 15%; in [5], 70%; in [6], 38%. The inhibition in data set [7] came to 51%; in [10], 29%; in data set [11] it was 58%; in [12] it was 7%. Moreover, the “Papp A-B” value in [8] is listed as 17.8. In addition, in data set [9], the IC50 – broadly, the concentration that inhibits the measured activity by half – stood at 0.042 µM.
Regarding `Cc1cc2c3cnccc3cc(CCc3nc4ccccc4n3C)n2n1`, the inhibition is 54% in [1]; 1% in [13]; -3% in data set [2]; 15% in data set [4]; 79% in data set [14]; 39% in data set [6]. Further, the inhibition in data set [7] came to 30%; in [10], 46%; in data set [11] it was 15%; in data set [12] it was 10%. In [9], this molecule had an IC50 of 0.48 µM.
`Cc1cc2c3cccnc3cc(CCc3nc(-c4ccccc4)cn3C)n2n1`: the inhibition in [1] is 28%; in [13], 34%; in [2] it was 18%; in data set [4] it was 5%; in data set [14], 102%; in data set [6], 35%. The inhibition in data set [7] is 5%; in [10], 16%; in data set [11], 38%; in data set [12], 15%. For the same molecule, in data set [9], it took 0.04 µM to reach half-maximal inhibition (IC50).
Consider `CCOC(=O)c1cc2c3cccnc3cc(CCc3nc(-c4ccccc4)cn3C)n2n1`, for which the inhibition was 44% in data set [1]; 7% in data set [13]; -4% in data set [2]; 20% in data set [4]; 88% in data set [14]; 13% in data set [6]. For the same molecule, the figures for the inhibition in data set [7], in data set [10] and in data set [11] were 13%, 46% and 45%, respectively. The molecule further had an IC50 in data set [9] of 0.22 µM.
Take `Cc1cc2c3ccccc3cc(CCc3nc4ccccc4n3C)n2n1`: the inhibition in data set [1] came to 8%; in data set [2], 11%; in data set [3] it was 77%; in data set [4] it was 10%; in [5] it was 12%; in data set [6] it was 20%. Besides, the inhibition in data set [7] was 15%; in data set [10] it was 36%; in data set [11] it was 11%; in data set [12], -7%. Further, in [8], the “Papp A-B” value stood at 1.1. For the same molecule, half-maximal inhibition in data set [9] (IC50) required 1 µM.
For the molecule `Cc1cc2c3ccccc3cc(CCc3nc(-c4ccccc4)cn3C)n2n1`, the inhibition in data set [1] was found to be 14%; in data set [2], 13%; in [3], 72%; in data set [5], 13%; in data set [7], 20%; in [10], 17%. The inhibition in [11] was 12%; in data set [12] it was -1%. Besides, the “Papp A-B” value in data set [8] amounted to 3.1. 0.9 µM corresponded to half-maximal inhibition in data set [9] (IC50).
Consider `Cc1cc2c3cccnc3cc(CCc3nc4ccccc4n3C)n2n1`, for which the inhibition was 55% in data set [1]; 43% in [13]; 27% in [2]; 21% in data set [4]; 93% in data set [14]; 67% in data set [6]. The inhibition is 16% in [7], 13% in [10], 23% in data set [11] and 28% in data set [12]. Besides, inhibition in [9] was half-maximal at 0.17 µM (IC50).
For `Cc1cc2c3ccncc3cc(CCc3nc(-c4ccccc4)cn3C)n2n1`, the inhibition in [1] was 17%; in data set [2] it was 53%; in [3], 102%; in data set [4], 12%; in [5], 37%; in [6], 59%. Moreover, the inhibition in [7] stood at 49%; in [10], 37%; in [11], 68%; in data set [12], 24%. Further, the “Papp A-B” value in [8] was determined as 11.7. In data set [9], the IC50 was determined as 0.04 µM.
Take `Cc1cc2c3cnccc3cc(CCc3nc(-c4ccccc4)cn3C)n2n1`: the inhibition was 20% in data set [1]; 7% in [13]; 41% in data set [2]; 53% in data set [4]; 100% in [14]; 15% in data set [6]. In addition, the inhibition in [7] is 13%; in data set [10], 25%; in data set [11], 25%; in data set [12], 11%. In data set [9], half-maximal inhibition (IC50) required 0.055 µM.
As for `Cn1cc(-c2ccccc2)nc1CCc1cc2ncccc2c2cc(C(F)(F)F)nn12`, the inhibition was determined as 13% in data set [1]; 41% in [2]; 101% in data set [3]; 8% in data set [4]; 25% in data set [5]; 33% in data set [6]. In addition, the inhibition is 28% in data set [7], 31% in [10], 44% in [11] and -3% in data set [12]. Besides, the “Papp A-B” value in data set [8] was found to be 3.1. The IC50 in [9] turned out to be 0.19 µM.
Take `CCOC(=O)c1cc2c3cccnc3cc(CCc3nc4ccccc4n3C)n2n1`: the inhibition in data set [1] was 20%; in data set [13] it was 10%; in data set [2], 17%; in data set [4] it was -2%; in data set [14], 73%; in [6], 38%. Moreover, the inhibition was 1% in data set [7], -6% in [10], 24% in data set [11] and 27% in data set [12]. In [9], this molecule gave an IC50 of 1.3 µM.
